Test results from ChEMBL document CHEMBL4765405, “Design, synthesis and biological activities of novel pleuromutilin derivatives with a substituted triazole moiety as potent antibacterial agents” (Eur J Med Chem, 2020).
Converted amounts (≈) assume the structure as drawn. The source made the active and inactive calls. The calls are words filed in the database; no cut-off is given here.

What was measured:
[1] = test system: Escherichia coli; experiment: Bactericidal activity against Escherichia coli ATCC 25922 preincubated 16 to 20 hrs followed by subculturing and measured after over night; assay type: functional
In short: (§1)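 MBC by CLSI broth microdilution on the same strain panel: S. aureus ATCC 43300, ATCC 29213, clinical isolates AD3 and 144, E. coli ATCC 25922; ATCC 43300 served as QC strain.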

[2] = test system: Staphylococcus aureus; experiment: Bactericidal activity against Staphylococcus aureus ATCC 29213 preincubated 16 to 20 hrs followed by subculturing and measured after over night; assay type: functional; in short: as §1
[3] = test system: Staphylococcus aureus; experiment: Bactericidal activity against methicillin-resistant Staphylococcus aureus ATCC 43300 assessed as reduction in bacterial growth at > 8 time of MIC concentration preincubated up to 24 hrs followed by subculturing and measured after 20 hrs by time-kill assay; assay type: functional, organism-based; conditions: time hrs <=44
[4] = test system: Staphylococcus aureus; experiment: Bactericidal activity against Staphylococcus aureus AD3 preincubated 16 to 20 hrs followed by subculturing and measured after over night; assay type: functional; in short: as §1
[5] = test system: Escherichia coli; experiment: Antibacterial activity against Escherichia coli ATCC 25922 after 24 hrs by CLSI based broth micro dilution method; assay type: functional
In short: (§2)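 CLSI broth microdilution MIC against S. aureus ATCC 43300 (MRSA), ATCC 29213, clinical isolates AD3 and 144 (Guangdong Province), and E. coli ATCC 25922; ATCC 43300 served as QC strain, with the CLSI quality control range as reference.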

[6] = Ratio of MBC for bactericidal activity against methicillin-resistant Staphylococcus aureus ATCC 43300 to MIC for antibacterial activity against methicillin-resistant Staphylococcus aureus ATCC 4330; assay type: functional
[7] = test system: Staphylococcus aureus; experiment: Antibacterial activity against Staphylococcus aureus ATCC 29213 after 24 hrs by CLSI based broth micro dilution method; assay type: functional
In short: (§3)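 Broth microdilution run per CLSI. MRSA ATCC 43300 served as the QC strain, with the CLSI QC range as reference. S. aureus AD3 and 144 are clinical isolates from Guangdong Province. Pleuromutilin and tiamulin were run as reference drugs.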

[8] = test system: Staphylococcus aureus; experiment: Antibacterial activity against Staphylococcus aureus AD3 after 24 hrs by CLSI based broth micro dilution method; assay type: functional; in short: as §2
[9] = test system: Staphylococcus aureus; experiment: Antibacterial activity against Staphylococcus aureus 144 after 24 hrs by CLSI based broth micro dilution method; assay type: functional; in short: as §3
[10] = test system: Staphylococcus aureus; experiment: Antibacterial activity against methicillin-resistant Staphylococcus aureus ATCC 43300 after 24 hrs by CLSI based broth micro dilution method; assay type: functional; in short: as §3
[11] = test system: Staphylococcus aureus; experiment: Bactericidal activity against methicillin-resistant Staphylococcus aureus ATCC 43300 preincubated 16 to 20 hrs followed by subculturing and measured after over night; assay type: functional
In short: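 MBC determined by the CLSI broth microdilution method against MRSA ATCC 43300, with ATCC 43300 also serving as the QC strain. Pleuromutilin and tiamulin were reference drugs.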

[12] = test system: Staphylococcus aureus; experiment: Bactericidal activity against Staphylococcus aureus 144 preincubated 16 to 20 hrs followed by subculturing and measured after over night; assay type: functional; in short: as §1

SMILES	MBC [1]	MBC [2]	Activity [3]	MBC [4]	MIC [5]	Ratio [6]	MIC [7]	MIC [8]	MIC [9]	MIC [10]	MBC [11]	MBC [12]
C=C[C@]1(C)C[C@@H](OC(=O)CSc2ccccc2NC(=O)Cn2cc(CN3CCN(c4cccc([N+](=O)[O-])c4)CC3)nn2)[C@]2(C)[C@H](C)CC[C@]3(CCC(=O)[C@H]32)[C@@H](C)[C@@H]1O	> 32 µg/mL	0.25 µg/mL (≈ 0.307 µM)	Active	0.5 µg/mL (≈ 0.614 µM)	> 32 µg/mL	1	0.25 µg/mL (≈ 0.307 µM)	0.25 µg/mL (≈ 0.307 µM)	0.25 µg/mL (≈ 0.307 µM)	0.125 µg/mL (≈ 0.154 µM)	0.25 µg/mL (≈ 0.307 µM)	0.5 µg/mL (≈ 0.614 µM)
C=C[C@]1(C)C[C@@H](OC(=O)CSc2ccccc2NC(=O)Cn2cc(CN3CCN(c4ccc([N+](=O)[O-])cc4)CC3)nn2)[C@]2(C)[C@H](C)CC[C@]3(CCC(=O)[C@H]32)[C@@H](C)[C@@H]1O	> 32 µg/mL	0.125 µg/mL (≈ 0.154 µM)	Active	0.5 µg/mL (≈ 0.614 µM)	> 32 µg/mL	1	0.125 µg/mL (≈ 0.154 µM)	0.25 µg/mL (≈ 0.307 µM)	0.25 µg/mL (≈ 0.307 µM)	0.125 µg/mL (≈ 0.154 µM)	0.25 µg/mL (≈ 0.307 µM)	0.25 µg/mL (≈ 0.307 µM)
C=C[C@]1(C)C[C@@H](OC(=O)CSc2ccccc2NC(=O)Cn2cc(CN3CCN(c4ccc(F)cc4)CC3)nn2)[C@]2(C)[C@H](C)CC[C@]3(CCC(=O)[C@H]32)[C@@H](C)[C@@H]1O	> 32 µg/mL	0.5 µg/mL (≈ 0.635 µM)		1 µg/mL (≈ 1.27 µM)	> 32 µg/mL	1	0.5 µg/mL (≈ 0.635 µM)	0.5 µg/mL (≈ 0.635 µM)	1 µg/mL (≈ 1.27 µM)	1 µg/mL (≈ 1.27 µM)	1 µg/mL (≈ 1.27 µM)	2 µg/mL (≈ 2.54 µM)
C=C[C@]1(C)C[C@@H](OC(=O)CSc2ccccc2NC(=O)Cn2cc(CN3CCC(CCO)CC3)nn2)[C@]2(C)[C@H](C)CC[C@]3(CCC(=O)[C@H]32)[C@@H](C)[C@@H]1O	> 32 µg/mL	0.5 µg/mL (≈ 0.679 µM)		1 µg/mL (≈ 1.36 µM)	> 32 µg/mL	1	0.5 µg/mL (≈ 0.679 µM)	1 µg/mL (≈ 1.36 µM)	0.5 µg/mL (≈ 0.679 µM)	0.5 µg/mL (≈ 0.679 µM)	1 µg/mL (≈ 1.36 µM)	0.5 µg/mL (≈ 0.679 µM)
C=C[C@]1(C)C[C@@H](OC(=O)CSc2ccccc2NC(=O)Cn2cc(CN3CCN(c4ccccc4OC)CC3)nn2)[C@]2(C)[C@H](C)CC[C@]3(CCC(=O)[C@H]32)[C@@H](C)[C@@H]1O	> 32 µg/mL	2 µg/mL (≈ 2.5 µM)		2 µg/mL (≈ 2.5 µM)	> 32 µg/mL	1	1 µg/mL (≈ 1.25 µM)	1 µg/mL (≈ 1.25 µM)	1 µg/mL (≈ 1.25 µM)	0.5 µg/mL (≈ 0.626 µM)	1 µg/mL (≈ 1.25 µM)	4 µg/mL (≈ 5.01 µM)
C=C[C@]1(C)C[C@@H](OC(=O)CSc2ccccc2NC(=O)Cn2cc(CN3CCN(c4ccc(Cl)cc4)CC3)nn2)[C@]2(C)[C@H](C)CC[C@]3(CCC(=O)[C@H]32)[C@@H](C)[C@@H]1O	> 32 µg/mL	4 µg/mL (≈ 4.98 µM)		4 µg/mL (≈ 4.98 µM)	> 32 µg/mL	1	1 µg/mL (≈ 1.24 µM)	2 µg/mL (≈ 2.49 µM)	2 µg/mL (≈ 2.49 µM)	0.5 µg/mL (≈ 0.622 µM)	1 µg/mL (≈ 1.24 µM)	2 µg/mL (≈ 2.49 µM)
C=C[C@]1(C)C[C@@H](OC(=O)CSc2ccccc2NC(=O)Cn2cc(CN3CCN(C)CC3)nn2)[C@]2(C)[C@H](C)CC[C@]3(CCC(=O)[C@H]32)[C@@H](C)[C@@H]1O	> 32 µg/mL	0.5 µg/mL (≈ 0.707 µM)		1 µg/mL (≈ 1.41 µM)	> 32 µg/mL	1	0.25 µg/mL (≈ 0.354 µM)	0.5 µg/mL (≈ 0.707 µM)	0.5 µg/mL (≈ 0.707 µM)	0.25 µg/mL (≈ 0.354 µM)	0.5 µg/mL (≈ 0.707 µM)	2 µg/mL (≈ 2.83 µM)
C=C[C@]1(C)C[C@@H](OC(=O)CSc2ccccc2NC(=O)Cn2cc(CN3CCN(c4cccc(C)c4)CC3)nn2)[C@]2(C)[C@H](C)CC[C@]3(CCC(=O)[C@H]32)[C@@H](C)[C@@H]1O	> 32 µg/mL	2 µg/mL (≈ 2.55 µM)		4 µg/mL (≈ 5.11 µM)	> 32 µg/mL	1	1 µg/mL (≈ 1.28 µM)	2 µg/mL (≈ 2.55 µM)	1 µg/mL (≈ 1.28 µM)	1 µg/mL (≈ 1.28 µM)	1 µg/mL (≈ 1.28 µM)	8 µg/mL (≈ 10.2 µM)
C=C[C@]1(C)C[C@@H](OC(=O)CSc2ccccc2NC(=O)Cn2cc(CN3CCCC3)nn2)[C@]2(C)[C@H](C)CC[C@]3(CCC(=O)[C@H]32)[C@@H](C)[C@@H]1O	> 32 µg/mL	4 µg/mL (≈ 5.9 µM)		0.5 µg/mL (≈ 0.738 µM)	> 32 µg/mL	1	0.25 µg/mL (≈ 0.369 µM)	0.25 µg/mL (≈ 0.369 µM)	0.25 µg/mL (≈ 0.369 µM)	0.25 µg/mL (≈ 0.369 µM)	0.5 µg/mL (≈ 0.738 µM)	0.5 µg/mL (≈ 0.738 µM)
C=C[C@]1(C)C[C@@H](OC(=O)CSc2ccccc2NC(=O)Cn2cc(CN3CCN(c4ccc(C)cc4)CC3)nn2)[C@]2(C)[C@H](C)CC[C@]3(CCC(=O)[C@H]32)[C@@H](C)[C@@H]1O	> 32 µg/mL	0.5 µg/mL (≈ 0.639 µM)		2 µg/mL (≈ 2.55 µM)	> 32 µg/mL	1	0.5 µg/mL (≈ 0.639 µM)	1 µg/mL (≈ 1.28 µM)	1 µg/mL (≈ 1.28 µM)	1 µg/mL (≈ 1.28 µM)	4 µg/mL (≈ 5.11 µM)	2 µg/mL (≈ 2.55 µM)
C=C[C@]1(C)C[C@@H](OC(=O)CSc2ccccc2NC(=O)Cn2cc(CN3CCN(c4ccccc4)CC3)nn2)[C@]2(C)[C@H](C)CC[C@]3(CCC(=O)[C@H]32)[C@@H](C)[C@@H]1O	> 32 µg/mL	0.5 µg/mL (≈ 0.65 µM)		1 µg/mL (≈ 1.3 µM)	> 32 µg/mL	1	0.5 µg/mL (≈ 0.65 µM)	0.5 µg/mL (≈ 0.65 µM)	1 µg/mL (≈ 1.3 µM)	0.5 µg/mL (≈ 0.65 µM)	0.5 µg/mL (≈ 0.65 µM)	2 µg/mL (≈ 2.6 µM)
C=C[C@]1(C)C[C@@H](OC(=O)CSc2ccccc2NC(=O)Cn2cc(CN3CCN(c4ccccc4Cl)CC3)nn2)[C@]2(C)[C@H](C)CC[C@]3(CCC(=O)[C@H]32)[C@@H](C)[C@@H]1O	> 32 µg/mL	2 µg/mL (≈ 2.49 µM)		2 µg/mL (≈ 2.49 µM)	> 32 µg/mL	1	1 µg/mL (≈ 1.24 µM)	2 µg/mL (≈ 2.49 µM)	2 µg/mL (≈ 2.49 µM)	1 µg/mL (≈ 1.24 µM)	2 µg/mL (≈ 2.49 µM)	4 µg/mL (≈ 4.98 µM)
